Reference: ChEMBL document CHEMBL1125336, “New bronchodilators. 1. 1,5-Substituted 1H-imidazo[4,5-c]quinolin-4(5H)-ones” (J Med Chem, 1992)

Legend:
[1] = species: Cavia porcellus; assay: Inhibition of the Schulz-Dale (SD) reaction-induced contraction in trachea of guinea pig; assay type: functional
Outline: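 Tracheal zig-zag strips from passively sensitized guinea pigs, equilibrated 1 h in Krebs-Henseleit under 95% O2-5% CO2 at 37 °C. Contraction induced by OA at 10 µg/mL final bath concentration. Drug added cumulatively at 7-min intervals once contraction reached plateau; isotonic recording, relaxation scaled to papaverine maximum. Triplicate curves with 4–5 concentrations; IC50 by logit-log fit.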

[2] = test system: Cavia porcellus; assay: Effect on collapse time of antigen-induced bronchospasm in passively sensitized guinea pigs (at 50 mg/kg, po).MCT for untreated animals is 254+/-18.; assay type: functional
[3] = test system: Mus musculus; assay: Acute lethal toxicity (minimum lethal dose; MLD, po) in mice.; assay type: organism-based; details: in vivo
Outline: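 Male dd mice (20–25 g), n = 3 per dose, given compound orally. Deaths observed for 7 days; MLD taken as the dose killing at least one mouse.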

[4] = test system: Cavia porcellus; assay: Effect on collapse time of antigen-induced bronchospasm in passively sensitized guinea pigs (at 25 mg/kg, po).MCT for untreated animals is 254+/-18.; assay type: functional
[5] = species: Cavia porcellus; assay: Inhibitory effect on spasmogen (carbachol) induced contraction of guinea pig tracheal strips.; assay type: functional; details: Trachea
Outline: (§1)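 Zig-zag tracheal strips from normal guinea pigs, equilibrated 1 h in Krebs–Henseleit (95% O2/5% CO2, 37 °C). Contracted with carbachol 3 × 10⁻⁶ mol final, histamine 3 × 10⁻⁵ mol, or LTD4 50 µg/mL. Drug added cumulatively every 7 min after the plateau; isotonic recording. IC50 for 50% relaxation by least-squares regression.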

[6] = test system: Cavia porcellus; assay: Effect on left ventricular dP/dtmax 1(mins) after intravenous administration in anesthetized guinea pigs after a intravenous administration of 3 mg/kg; assay type: functional, Heart left ventricle
Outline: (§2)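 Male guinea pigs anesthetized with pentobarbital sodium (50 mg/kg ip), ventilated via tracheotomy with room air (60/min, 10 mL/kg). Left-ventricular cannula via left common carotid to a pressure transducer for LVP and LV dP/dtmax; heart rate triggered by LVP. Drug given iv through the left jugular vein, vehicle PEG 400 diluted with saline. Change expressed as % of pretreatment value; mean ± SEM, n = 5.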

[7] = test system: Cavia porcellus; assay: Effect on left ventricular dP/dtmax 0(mins) after intravenous administration in anesthetized guinea pigs after a intravenous administration of 3 mg/kg; assay type: functional, Heart left ventricle; outline: as §2
[8] = test system: Cavia porcellus; assay: Effect on heart rate 0(mins) after intravenous administration in anesthetized guinea pigs after intravenous administration of 3 mg/kg; assay type: functional; outline: as §2
[9] = test system: Cavia porcellus; assay: Effect on left ventricular dP/dtmax 5(mins) after intravenous administration in anesthetized guinea pigs after a intravenous administration of 3 mg/kg; assay type: functional, Heart left ventricle; outline: as §2
[10] = test system: Cavia porcellus; assay: Effect on collapse time of antigen-induced bronchospasm in passively sensitized guinea pigs (at 25 mg/kg, po). MCT for untreated animals is 254+/-18; assay type: functional
[11] = species: Cavia porcellus; assay: Inhibitory effect on spasmogen (histamine) induced contraction of guinea pig tracheal strips.; assay type: functional; details: Trachea; outline: as §1
[12] = test system: Cavia porcellus; assay: Effect on heart rate 3(mins) after intravenous administration in anesthetized guinea pigs after intravenous administration of 3 mg/kg; assay type: functional; outline: as §2
[13] = test system: Cavia porcellus; assay: Effect on heart rate 5(mins) after intravenous administration in anesthetized guinea pigs after intravenous administration of 3 mg/kg; assay type: functional; outline: as §2
[14] = test system: Cavia porcellus; assay: Effect of the compound (intravenous administration) on anaphylactic bronchoconstriction in passively sensitized guinea pigs.; assay type: functional; details: Lung
Outline: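 Male Hartley guinea pigs (350–450 g) passively sensitized ip with rabbit anti-OA serum 16–24 h before. Urethane anesthesia (1.5 g/kg ip), gallamine 10 mg/kg iv, ventilated 60–70 strokes/min. Konzett–Rössler air overflow after OA challenge 5 mg/kg iv. Compound in PEG 400 diluted with saline, given iv 90 s after challenge. ED50 by linear regression of AUC versus log dose.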

[15] = species: Cavia porcellus; assay: Inhibitory effect on spasmogen (leukotriene, LTD4) induced contraction of guinea pig tracheal strips.; assay type: functional; details: Trachea; outline: as §1
[16] = test system: Cavia porcellus; assay: Effect on heart rate 1(mins) after intravenous administration in anesthetized guinea pigs after intravenous administration of 3 mg/kg; assay type: functional; outline: as §2
[17] = test system: Cavia porcellus; assay: Effect of the compound (peroral administration) on anaphylactic bronchoconstriction in passively sensitized guinea pigs.; assay type: functional; details: Lung, po
Outline: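 Male Hartley guinea pigs (350–450 g) passively sensitized ip with rabbit anti-OA serum 16–24 h before. Urethane-anesthetized, gallamine-paralysed, ventilated. Air overflow (Konzett–Rössler) after OA 5 mg/kg iv. Compound suspended in 0.3% Tween 80, given orally 1 h before challenge. ED50 by linear regression of AUC versus log dose.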

[18] = test system: Cavia porcellus; assay: Effect on left ventricular dP/dtmax 3(mins) after intravenous administration in anesthetized guinea pigs after a intravenous administration of 3 mg/kg; assay type: functional, Heart left ventricle; outline: as §2
[19] = test system: Cavia porcellus; assay: Effect on heart rate 1(mins) after intravenous administration in anesthetized guinea pigs.; assay type: functional
Outline: (§3)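 Male guinea pigs under pentobarbital (50 mg/kg ip), tracheotomy, room-air ventilation at 60/min, 10 mL/kg. Carotid cannula advanced into the left ventricle to read LVP and LV dP/dtmax; heart rate triggered from LVP. Single 3 mg/kg iv dose via jugular vein. Values are percent of pretreatment, n = 5.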

[20] = test system: Cavia porcellus; assay: Effect on left ventricular dP/dtmax 5(mins) after intravenous administration in anesthetized guinea pigs; assay type: functional, Heart left ventricle; outline: as §3
[21] = test system: Cavia porcellus; assay: Effect on heart rate 3(mins) after intravenous administration in anesthetized guinea pigs; assay type: functional; outline: as §3
[22] = test system: Cavia porcellus; assay: Effect on left ventricular dP/dtmax 3(mins) after intravenous administration in anesthetized guinea pigs; assay type: functional, Heart left ventricle; outline: as §3
[23] = test system: Cavia porcellus; assay: Effect on left ventricular dP/dtmax 0(mins) after intravenous administration in anesthetized guinea pigs.; assay type: functional, Heart left ventricle; outline: as §3
[24] = test system: Cavia porcellus; assay: Effect on heart rate 5(mins) after intravenous administration in anesthetized guinea pigs; assay type: functional; outline: as §3
[25] = test system: Cavia porcellus; assay: Effect on left ventricular dP/dtmax 1(mins) after intravenous administration in anesthetized guinea pigs.; assay type: functional, Heart left ventricle; outline: as §3
[26] = test system: Cavia porcellus; assay: Effect on heart rate 0(mins) after intravenous administration in anesthetized guinea pigs.; assay type: functional; outline: as §3

| Structure (SMILES) | IC50 [1] | MLD [3] | also measured |
| --- | --- | --- | --- |
| CCCCn1cnc2c(=O)n(CCCC)c3ccccc3c21 | 5.47 µM | > 300 mg/kg | MCT [2]: 504 s |
| CCCn1c(=O)c2ncn(C)c2c2ccccc21 | 10.7 µM | 300 mg/kg |  |
| CCCCn1c(=O)c2ncn(C)c2c2cc(C)ccc21 | 7.97 µM | > 300 mg/kg | MCT [2]: 356 s |
| CCCCn1c(=O)c2ncn(C)c2c2c(C)cccc21 | > 30 µM |  |  |
| CCCCn1c(=O)c2nnn(C)c2c2ccccc21 | 1.58 µM | > 300 mg/kg | MCT [2]: 296 s |
| C=CCCn1c(=O)c2ncn(C)c2c2ccccc21 | 5.62 µM | 200 mg/kg | MCT [2]: 342 s |
| CCCCn1c(=O)c2ncn(CCC)c2c2ccccc21 | 3.99 µM | > 300 mg/kg |  |
| CCCCn1c(=O)c2nc(O)n(C)c2c2ccccc21 | > 30 µM |  |  |
| CCCCn1c(=O)c2ncn(CC)c2c2ccccc21 | 4.9 µM | > 300 mg/kg |  |
| CCCCn1c(=O)c2nc(S)n(C)c2c2ccccc21 | 8.2 µM | > 300 mg/kg |  |
| Cn1cnc2c(=O)n(C3CCCC3)c3ccccc3c21 | 6.58 µM | 300 mg/kg |  |
| CCCCn1c(=O)c2ncn(C(C)C)c2c2ccccc21 | 2.6 µM | > 300 mg/kg | MCT [4]: 425 s |
| CCCCn1c2c(c3c(ncn3C)c1=O)CCCC2 | > 30 µM |  |  |
| CCCCn1c(=O)c2ncn(C)c2c2ccccc21 | 0.25 µM | > 300 mg/kg | IC50 [5]: 27.2 µM; LV dP/dtmax [6]: 91.6%; LV dP/dtmax [7]: 100%; Heart rate [8]: 100%; LV dP/dtmax [9]: 99.4%; MCT [10]: 342 s; IC50 [11]: 2.12 µM; Heart rate [12]: 101%; Heart rate [13]: 101%; ED50 [14]: 0.42 mg/kg; IC50 [15]: 9.19 µM; Heart rate [16]: 98.5%; ED50 [17]: 44.9 mg/kg; LV dP/dtmax [18]: 98.9% |
| CCCCn1c(=O)c2nc(-c3ccc(Cl)c(Cl)c3)n(C)c2c2ccccc21 | > 30 µM |  |  |
| CCCCn1c(=O)c2ncn(C)c2c2cc(OC)c(OC)cc21 | > 30 µM |  |  |
| CCCCn1c(=O)c2nc(-c3ccco3)n(C)c2c2ccccc21 | > 30 µM |  |  |
| CCCCn1c(=O)c2nc(-c3ccc(OC)cc3)n(C)c2c2ccccc21 | > 30 µM |  |  |
| CCCCn1c(=O)c2ncn(C)c2c2ccc(Cl)cc21.Cl | 1.52 µM | > 300 mg/kg | MCT [2]: 289 s |
| CCCCn1c(=O)c2nc(C)n(C)c2c2ccccc21 | > 30 µM |  |  |
| Cn1c(=O)c2[nH]cnc2n(C)c1=O.Cn1c(=O)c2[nH]cnc2n(C)c1=O.NCCN [AMINOPHYLLINE] | 16.7 µM |  | Heart rate [19]: 108%; IC50 [5]: 37.7 µM; LV [20]: 116%; IC50 [11]: 33.2 µM; Heart rate [21]: 105%; ED50 [14]: 7.8 mg/kg; IC50 [15]: 23.6 µM; ED50 [17]: 51.7 mg/kg; LV [22]: 117%; LV [23]: 100%; Heart rate [24]: 105%; LV [25]: 125%; Heart rate [26]: 100% |
| Cn1c(=O)c2nc[nH]c2n(C)c1=O.O [THEOPHYLLINE] | 6.52 µM |  | MCT [4]: 389 s |

Now from value to compound, other results behind:

| IC50 [1] | Structure (SMILES) | MLD [3] | also measured |
| --- | --- | --- | --- |
| > 30 µM | CCCCn1c(=O)c2ncn(Cc3ccccc3)c2c2ccccc21 |  |  |
| > 30 µM | Cn1cnc2c(=O)n(CC(=O)O)c3ccccc3c21 |  |  |
| > 30 µM | CCn1c(=O)c2ncn(C)c2c2ccccc21 |  |  |
| > 30 µM | CCCCn1c(=O)c2ncn(-c3ccccc3)c2c2ccccc21 |  |  |
| > 30 µM | Cn1cnc2c(=O)n(C)c3ccccc3c21 |  |  |
| > 30 µM | CCCCn1c(=O)c2ncn(C)c2c2cc(Cl)ccc21 |  |  |
| > 30 µM | COCCn1c(=O)c2ncn(C)c2c2ccccc21 |  |  |
| > 30 µM | Cn1cnc2c(=O)n(Cc3ccco3)c3ccccc3c21 |  |  |
| > 30 µM | CCCCCn1c(=O)c2ncn(C)c2c2ccccc21 |  |  |
| > 30 µM | CC(C)Cn1c(=O)c2ncn(C)c2c2ccccc21 |  |  |
| > 30 µM | CCCCn1c(=O)c2nc(-c3ccccc3)n(C)c2c2ccccc21 |  |  |
| > 30 µM | Cn1cnc2c(=O)n(Cc3ccccc3)c3ccccc3c21 |  |  |
